In PMC4942345 (Organic & biomolecular chemistry, 2016):
Where a SMILES comes first, the peptide text is derived from it. [ ]: non-standard residue; d: D form. The star is where a group is joined. Benzoyl(4-SO2NH2) = NS(=O)(=O)c1ccc(C(=O)*)cc1

Experiments:
[1] = test system: mixture of hCAIX, hCAXII, hCAVB and hCAII; experiment: Pull-down experiment with a mixture of CA isozymes, SDS-PAGE; assay type: binding, human; conditions: [CA] = 1.00 μM, Fig. 4
hCAII [2] = target: T1, hCAII (Homo sapiens, UniProt P00918); experiment: Esterase activity inhibition; assay type: biochemical; conditions: from IC50 values
In short: (§1)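 Commercial human CA isozyme at 0.2 μM was run with the inhibitor-peptide conjugate as blocker. The substrate was 50 μM 4-nitrophenyl acetate in Tris buffer (9 mM Tris-HCl, 81 mM NaCl, 10% v/v acetonitrile, 1% v/v DMSO). Nitrophenol formation was followed by absorbance at 400 nm. Each run was done at least in triplicate.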

hCAII [3] = target: T1, hCAII; assay type: binding; conditions: fluorescence visualization of SDS gel, Fig. 3b and 3c
In short: (§2)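 Excess biotinylated conjugate was loaded onto streptavidin agarose in PBS for 2 h, then washed 3-4 times with PBS and 0.05% PBST. The resin was incubated overnight at 4 °C with hCAII and hCAI, added separately or as a mixture, then washed. It was boiled 10 min at 99 °C in SDS loading buffer with reducing agent and run on SDS-PAGE.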

hCAI [4] = target: T2, hCAI (Homo sapiens, UniProt P00915); experiment: Esterase activity inhibition; assay type: biochemical
T2 sequence (P00915 whole entry): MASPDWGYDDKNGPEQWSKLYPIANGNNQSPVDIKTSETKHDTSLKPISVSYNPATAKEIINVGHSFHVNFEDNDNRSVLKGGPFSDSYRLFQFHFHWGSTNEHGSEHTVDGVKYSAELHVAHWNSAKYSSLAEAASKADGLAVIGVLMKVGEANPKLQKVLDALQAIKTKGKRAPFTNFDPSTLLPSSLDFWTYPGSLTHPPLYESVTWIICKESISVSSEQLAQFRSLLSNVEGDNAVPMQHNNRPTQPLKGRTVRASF
In short: as §1

hCAI [5] = target: T2, hCAI; assay type: binding
In short: as §2

## CC(C)C[C@@H](NC(=O)[C@@H](CC(=O)O)NC(=O)c1ccc(S(N)(=O)=O)cc1)C(=O)N[C@H](CC(=O)O)C(=O)N[C@H](CC(=O)O)C(=O)N[C@H](Cc1c[nH]c2ccccc12)C(N)=O [Compound 7, 4-CBS-dlddw] ({Benzoyl(4-SO2NH2)}-[dD][dL][dD][dD][dW]-NH2)
[1]
  pull-down with mixture of CA isozymes: isozyme captured: selective capturing of hCAII
hCAII [2]
  increase of inhibitory activity against hCAII compared to 4-ABS: ca. 17 fold
hCAII [3]
  pull-down with mixture of ZW700-hCAII and CY3-hCAI: binding to hCAII: significantly increased binding selectively to hCAII

## CC(C)C[C@@H](NC(=O)[C@H](NC(=O)[C@@H](CC(=O)O)NC(=O)[C@H](NC(=O)[C@@H](CC(=O)O)NC(=O)c1ccc(S(N)(=O)=O)cc1)C(C)C)C(C)C)C(N)=O [Compound 9, 4-CBS-dvdvl] ({Benzoyl(4-SO2NH2)}-[dD][dV][dD][dV][dL]-NH2)
[1]
  pull-down with mixture of CA isozymes: isozyme captured: selective capturing of hCAII
hCAII [2]
  increase of inhibitory activity against hCAII compared to 4-ABS: 2.6 fold
hCAI [4]; from IC50 values, esterase activity
  increase of inhibitory activity against hCAI compared to 4-ABS: 30 fold
hCAI [4]; hCAI versus hCAII and hCAIX
  specificity in terms of enzymatic inhibitory activity (IC50): good specificity for hCAI
hCAI [5]; [hCA] = 0.57 μM, Fig. 3a, compared with 1, 2 and 7
  pull-down, enzymes tested separately: capturing ability for hCAI: greatest capturing ability for hCAI
hCAI [5]; fluorescence visualization of SDS gel, Fig. 3b and 3c
  pull-down with mixture of ZW700-hCAII and CY3-hCAI: binding to hCAI: binds strongly
hCAII [3]
  pull-down with mixture of ZW700-hCAII and CY3-hCAI: binding to hCAII: binds strongly
